Measured values taken from ChEMBL document CHEMBL1124216, “A novel class of potential central nervous system agents. 3-Phenyl-2-(1-piperazinyl)-5H-1-benzazepines” (1988).

Tests used:
Type in all cases: functional
[1] = tested on: Mus musculus; assay: Antitremorine activity(TRM) of mice after peroral administration of 100 mg/kg of compound; No inhibition; conditions: route oral
[2] = tested on: Mus musculus; assay: Antimaximal electroshock seizure activity was determined in mice when administered perorally; conditions: po
[3] = tested on: Mus musculus; assay: Antimaximal electroshock seizure (MES) activity in mice after peroral administration of 100 mg/kg of compound; 0/5; conditions: route oral
[4] = tested on: Mus musculus; assay: Antiexploratory activity (EXPL) of mice determined by an antimex activity meter, 100 mg/kg of dose was administered perorally; Moderate inhibition (51-71%); conditions: route oral
[5] = tested on: Mus musculus; assay: Antipentylene tetrazole activity was determined in mice when administered perorally; conditions: po
Method in brief: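 Groups of five male Std-ddY mice received compound orally in 0.5% tragacanth, then pentylenetetrazole 175 mg/kg ip. Blockade of the tonic extensor component scored as anticonvulsant. ED50 was the dose protecting 50% of animals (Litchfield-Wilcoxon).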

[6] = tested on: Mus musculus; assay: Antireserpine activity (RES) of mice after peroral administration of 100 mg/kg of compound; No inhibition; conditions: route oral
[7] = tested on: Mus musculus; assay: Antitremorine activity(TRM) of mice after peroral administration of 100 mg/kg of compound; Slight inhibition (31-50%); conditions: route oral
[8] = tested on: Mus musculus; assay: Antiexploratory activity (EXPL) of mice determined by an antimex activity meter,100 mg/kg of dose was administered perorally; No inhibition
[9] = tested on: Mus musculus; assay: Antireserpine activity (RES) of mice after peroral administration of 50 mg/kg of compound; Slight inhibition (31-50%); conditions: route oral
[10] = tested on: Mus musculus; assay: Antiexploratory activity (EXPL) of mice determined by an antimex activity meter, 50 mg/kg of dose was administered perorally; Slight inhibition (31-50%); conditions: route oral
[11] = tested on: Mus musculus; assay: Antiexploratory activity (EXPL) of mice determined by an antimex activity meter, 100 mg/kg of dose was administered perorally; Slight inhibition (31-50%); conditions: route oral
[12] = tested on: Mus musculus; assay: Antimaximal electroshock seizure (MES) activity in mice after peroral administration of 100 mg/kg of compound; 5/5; conditions: route oral
[13] = tested on: Mus musculus; assay: Antitremorine activity(TRM) of mice after peroral administration of 100 mg/kg of compound; Moderate inhibition (51-71%); conditions: route oral
[14] = tested on: Mus musculus; assay: Antimaximal electroshock seizure (MES) activity in mice after peroral administration of 10 mg/kg of compound; 0/5; conditions: route oral
[15] = tested on: Mus musculus; assay: Antiexploratory activity (EXPL) of mice determined by an antimex activity meter, 50 mg/kg of dose was administered perorally; No inhibition; conditions: route oral
[16] = tested on: Mus musculus; assay: Antiexploratory activity (EXPL) of mice determined by an antimex activity meter, 100 mg/kg of dose was administered perorally; No inhibition; conditions: route oral
[17] = tested on: Mus musculus; assay: Antimaximal electroshock seizure (MES) activity in mice after peroral administration of 100 mg/kg of compound; 4/5; conditions: route oral
[18] = tested on: Mus musculus; assay: Antireserpine activity (RES) of mice after peroral administration of 100 mg/kg of compound; Slight inhibition (31-50%); conditions: route oral
[19] = tested on: Mus musculus; assay: Antireserpine activity (RES) of mice after peroral administration of 50 mg/kg of compound; No inhibition; conditions: route oral
[20] = tested on: Mus musculus; assay: Antitremorine activity(TRM) of mice after peroral administration of 100 mg/kg of compound; conditions: route oral
[21] = tested on: Mus musculus; assay: Exploratory activity of mice determined by an antimex activity meter, 50 mg/kg of dose was administered perorally; conditions: Mus musculus, po
Method in brief: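 Male Std-ddY mice (20-25 g), five per dose; compound in 0.5% aqueous tragacanth given orally. Two hours later each mouse placed in an Animex activity meter cage and locomotor activity counted for 3 min. Mean suppression expressed as percent inhibition of control; ED50 by Litchfield-Wilcoxon.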

[22] = tested on: Mus musculus; assay: The homovanillic acid (HVA) levels in mouse brain at 10 mg/kg of dose.
Method in brief: (§1)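 Mice dosed orally in 0.5% aqueous tragacanth; brains of five mice per compound pooled. Homovanillic acid measured in brain extracts and reported as brain level.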

[23] = tested on: Mus musculus; assay: Antiexploratory activity (EXPL) of mice determined by an antimex activity meter, 50 mg/kg of dose was administered perorally; Moderate inhibition (51-71%); conditions: route oral
[24] = tested on: Mus musculus; assay: 3,4 -Dihydroxy phenylacetic acid (DOPAC) levels in mouse brain at 10 mg/kg dose.
Method in brief: (§2)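 Male Std-ddY mice, 20-25 g, dosed orally with compound in 0.5% aqueous tragacanth. DOPAC was measured fluorometrically after purification by column chromatography on Sephadex G-10 and QAE-Sephadex. Brains from five mice per compound were pooled for each determination.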

[25] = tested on: Canis familiaris; assay: Inhibition of apomorphine induced emesis in dogs at 1 mg/kg of dose.; conditions: Canis lupus familiaris
Method in brief: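 Beagle dogs (10-15 kg), groups of three, given compound po in a gelatin capsule; 2 h later apomorphine hydrochloride 0.3 mg/kg sc. Vomiting counted for 1 h; mean inhibition as percent of control. ED50 is the dose giving 50% inhibition of emesis, by Litchfield-Wilcoxon.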

[26] = tested on: Mus musculus; assay: 3,4 -Dihydroxy phenylacetic acid (DOPAC) levels in mouse brain at 50 mg/kg dose.; method in brief: as §2
[27] = tested on: Mus musculus; assay: Exploratory activity of mice determined by an antimex activity meter, 10 mg/kg of dose was administered perorally; conditions: route oral
[28] = tested on: Mus musculus; assay: Antiexploratory activity (EXPL) of mice determined by an antimex activity meter, 10 mg/kg of dose was administered perorally; No inhibition; conditions: route oral
[29] = tested on: Mus musculus; assay: The homovanillic acid (HVA) levels in mouse brain at 50 mg/kg of dose.; method in brief: as §1
[30] = tested on: Mus musculus; assay: Antimaximal electroshock seizure (MES) activity in mice after peroral administration of 100 mg/kg of compound; 3/5; conditions: route oral

## CCN1CCN(C2=Nc3ccc(F)cc3CC=C2c2ccccc2)CC1.Cl.Cl
[1]
  inhibition in vivo at 100 mg/kg: < 30%
[2]
  ED50: > 500 mg/kg
[3]
  Activity: 0
[4]
  inhibition in vivo at 100 mg/kg: 51%
[5]
  ED50: > 100 mg/kg
[6]
  inhibition in vivo at 100 mg/kg: < 30%

## CCCN1CCN(C2=Nc3ccc(CC)cc3CC=C2c2ccccc2)CC1.O=C(O)/C=C/C(=O)O
[7]
  inhibition in vivo at 100 mg/kg: 31%
[8]
  Inhibition: <30%
[3]
  Activity: 0
[6]
  inhibition in vivo at 100 mg/kg: < 30%

## Fc1ccc(C2=CCc3ccccc3N=C2N2CCNCC2)cc1
[9]
  inhibition in vivo at 50 mg/kg: 31%
[10]
  inhibition in vivo at 50 mg/kg: 31%

## Cl.Cl.OCCN1CCN(C2=Nc3ccccc3CC=C2c2ccccc2Cl)CC1
[7]
  inhibition in vivo at 100 mg/kg: 31%
[3]
  Activity: 0
[4]
  inhibition in vivo at 100 mg/kg: 51%
[6]
  inhibition in vivo at 100 mg/kg: < 30%

## CN1CCN(C2=Nc3ccccc3CC=C2c2ccc(Cl)cc2)CC1.Cl.Cl
[7]
  inhibition in vivo at 100 mg/kg: 31%
[3]
  Activity: 0
[11]
  inhibition in vivo at 100 mg/kg: 31%
[6]
  inhibition in vivo at 100 mg/kg: < 30%

## CCc1ccc2c(c1)CC=C(c1ccccc1)C(N1CCN(C(C)C)CC1)=N2.O=C(O)/C=C/C(=O)O
[12]
  Activity: 5
[8]
  Inhibition: <30%
[13]
  inhibition in vivo at 100 mg/kg: 51%
[14]
  Activity: 0
[6]
  inhibition in vivo at 100 mg/kg: < 30%

## Clc1ccc(C2=CCc3ccccc3N=C2N2CCN(Cc3ccccc3)CC2)cc1
[9]
  inhibition in vivo at 50 mg/kg: 31%
[15]
  inhibition in vivo at 50 mg/kg: < 30%

## Cl.Cl.OCCN1CCN(C2=Nc3ccc(Cl)cc3CC=C2c2ccccc2)CC1
[2]
  ED50: 49.5 mg/kg
[13]
  inhibition in vivo at 100 mg/kg: 51%
[16]
  inhibition in vivo at 100 mg/kg: < 30%
[14]
  Activity: 0
[5]
  ED50: 26.5 mg/kg
[17]
  Activity: 4
[6]
  inhibition in vivo at 100 mg/kg: < 30%

## CCc1ccc2c(c1)CC=C(c1ccccc1)C(N1CCN(CC)CC1)=N2.Cl.Cl
[12]
  Activity: 5
[11]
  inhibition in vivo at 100 mg/kg: 31%
[13]
  inhibition in vivo at 100 mg/kg: 51%
[14]
  Activity: 0
[6]
  inhibition in vivo at 100 mg/kg: < 30%

## Clc1ccc2c(c1)N=C(N1CCNCC1)C(c1ccccc1)=CC2.O=C(O)/C=C/C(=O)O
[1]
  inhibition in vivo at 100 mg/kg: < 30%
[18]
  inhibition in vivo at 100 mg/kg: 31%
[3]
  Activity: 0
[11]
  inhibition in vivo at 100 mg/kg: 31%

## COc1ccc(C2=CCc3ccccc3N=C2N2CCN(C)CC2)cc1
[9]
  inhibition in vivo at 50 mg/kg: 31%
[15]
  inhibition in vivo at 50 mg/kg: < 30%

## CCN1CCN(C2=Nc3ccccc3CC=C2c2ccc(C(F)(F)F)cc2)CC1
[15]
  inhibition in vivo at 50 mg/kg: < 30%
[19]
  inhibition in vivo at 50 mg/kg: < 30%

## Cl.OC1(c2ccc(Cl)cc2)CCN(C2=Nc3ccc(Br)cc3CC=C2c2ccccc2)CC1
[1]
  inhibition in vivo at 100 mg/kg: < 30%
[8]
  Inhibition: <30%
[3]
  Activity: 0
[6]
  inhibition in vivo at 100 mg/kg: < 30%

## CN1CCN(C2=Nc3ccc(Br)cc3CC=C2c2ccccc2)CC1.Cl.Cl
[12]
  Activity: 5
[20]
  inhibition in vivo at 100 mg/kg: > 71%
[2]
  ED50: 31.2 mg/kg
[16]
  inhibition in vivo at 100 mg/kg: < 30%
[5]
  ED50: 8.3 mg/kg
[6]
  inhibition in vivo at 100 mg/kg: < 30%

## Cl.Cl.OCCN1CCN(C2=Nc3ccccc3CC=C2c2ccc(F)cc2)CC1
[21]
  inhibition in vivo at 50 mg/kg: 68.4%
[22]
  Control: 243%
[23]
  inhibition in vivo at 50 mg/kg: 51%
[24]
  Control: 262%
[25]
  inhibition in vivo at 1 mg/kg: 100%
[26]
  Control: 369%
[27]
  inhibition in vivo at 10 mg/kg: 19.6%
[28]
  inhibition in vivo at 10 mg/kg: < 30%
[29]
  Control: 349%

## CN1CCN(C2=Nc3ccccc3CC=C2c2ccc(C(F)(F)F)cc2)CC1
[15]
  inhibition in vivo at 50 mg/kg: < 30%
[19]
  inhibition in vivo at 50 mg/kg: < 30%

## CCN1CCN(C2=Nc3ccc(Br)cc3CC=C2c2ccccc2)CC1.Cl.Cl
[1]
  inhibition in vivo at 100 mg/kg: < 30%
[2]
  ED50: 30.7 mg/kg
[30]
  Activity: 3
[16]
  inhibition in vivo at 100 mg/kg: < 30%
[5]
  ED50: 17.2 mg/kg
[6]
  inhibition in vivo at 100 mg/kg: < 30%

## OCCN1CCN(C2=Nc3ccccc3CC=C2c2ccc(O)cc2)CC1
[15]
  inhibition in vivo at 50 mg/kg: < 30%
[19]
  inhibition in vivo at 50 mg/kg: < 30%

## OCCN1CCN(C2=Nc3ccccc3CC=C2c2ccc(C(F)(F)F)cc2)CC1
[15]
  inhibition in vivo at 50 mg/kg: < 30%
[19]
  inhibition in vivo at 50 mg/kg: < 30%

## CN1CCN(C2=Nc3cc(Cl)ccc3CC=C2c2ccc(Cl)cc2)CC1.Cl.Cl
[1]
  inhibition in vivo at 100 mg/kg: < 30%
[3]
  Activity: 0
[4]
  inhibition in vivo at 100 mg/kg: 51%
[6]
  inhibition in vivo at 100 mg/kg: < 30%

## CN1CCN(C2=Nc3ccccc3CC=C2c2ccccc2)CC1.Cl.Cl
[1]
  inhibition in vivo at 100 mg/kg: < 30%
[18]
  inhibition in vivo at 100 mg/kg: 31%
[2]
  ED50: > 100 mg/kg
[3]
  Activity: 0
[4]
  inhibition in vivo at 100 mg/kg: 51%

## C#CCN1CCN(C2=Nc3ccc(Br)cc3CC=C2c2ccccc2)CC1
[20]
  inhibition in vivo at 100 mg/kg: < 30%
[3]
  Activity: 0
[16]
  inhibition in vivo at 100 mg/kg: < 30%
[6]
  inhibition in vivo at 100 mg/kg: < 30%

## CCN1CCN(C2=Nc3ccccc3CC=C2c2ccc(Cl)cc2)CC1.Cl.Cl
[1]
  inhibition in vivo at 100 mg/kg: < 30%
[3]
  Activity: 0
[4]
  inhibition in vivo at 100 mg/kg: 51%
[6]
  inhibition in vivo at 100 mg/kg: < 30%

## O=C(CCCN1CCN(C2=Nc3ccccc3CC=C2c2ccc(Cl)cc2)CC1)c1ccc(F)cc1
[10]
  inhibition in vivo at 50 mg/kg: 31%
[19]
  inhibition in vivo at 50 mg/kg: < 30%

## CCCCN1CCN(C2=Nc3ccc(CC)cc3CC=C2c2ccccc2)CC1.O=C(O)/C=C/C(=O)O
[7]
  inhibition in vivo at 100 mg/kg: 31%
[8]
  Inhibition: <30%
[3]
  Activity: 0
[6]
  inhibition in vivo at 100 mg/kg: < 30%

## Cc1ccc2c(c1)CC=C(c1ccccc1)C(N1CCN(C)CC1)=N2.Cl.Cl
[1]
  inhibition in vivo at 100 mg/kg: < 30%
[2]
  ED50: 86.1 mg/kg
[30]
  Activity: 3
[16]
  inhibition in vivo at 100 mg/kg: < 30%
[5]
  ED50: 50.9 mg/kg
[6]
  inhibition in vivo at 100 mg/kg: < 30%
